Experiment [1] deals with Rattus norvegicus. Kind of experiment: Antiinflammatory activity was assessed in carrageenan-induced rat paw edema(CIRPE) test after po administration. The class given is functional. The note with it: read-out: MED. A digest of the protocol: (§1)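 Male Charles-River rats, groups of 8–10; compound given orally as aqueous suspension, then 1 h later 0.05 mL of 1% carrageenin in 0.9% saline injected into plantar left hind paw. Injected and uninjected paw volumes measured 3 h later by mercury displacement to the lateral malleolus mark; difference compared statistically between treated and control groups at oral screening dose.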
For orientation: Carrageenan injected into the paw causes an acute inflammation.

The subject of experiment [2] is Rattus norvegicus. Kind of experiment: Antiinflammatory activity was assessed in therapeutic adjuvant induced polyarthritis(AIP) test after po administration. The class given is functional. The note with it: read-out: MED. Summed up:
(§2)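 Male Charles-River-Lewis rats (150 ± 10 g) injected day 1 in left hind paw with heat-killed Mycobacterium butyricum in mineral oil (250 μg/0.05 mL). Day 14, only responders (lesions in both hind paws) randomized into groups of 10, treated days 14–27, sacrificed day 28; hind paw weight change from day 14 to day 28.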

Experiment [3] deals with Rattus norvegicus. The experiment in a line: Antiinflammatory activity was assessed in prophylactic adjuvant induced polyarthritis(AIP) test after po administration. The class given is functional. The note with it: for minimal effective dose: Rattus norvegicus, po, read-out: MED. Summed up: (§3)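 Male Charles-River-Lewis rats (150 ± 10 g), groups of 10. Day 1: heat-killed Mycobacterium butyricum in light mineral oil (250 μg/0.05 mL) injected into left hind paw. Dosing on days 1–20; sacrifice day 21, hind paw weights recorded; change taken as difference between day 1 and day 21.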

The subject of experiment [4] is Rattus norvegicus. The experiment in a line: Antiinflammatory activity was assessed in carrageenan-induced rat paw edema(CIRPE) test after po administration; Inactive at 100 mg/kg. The class given is functional, organism-based. Also on record: dose 100 mg/kg. A digest of the protocol:
as §1

In experiment [5] the test system is Rattus norvegicus. The experiment in a line: Antiinflammatory activity was assessed in prophylactic adjuvant induced polyarthritis(AIP) test after po administration. The class given is functional. The note with it: read-out: MED. Summed up:
as §3

For experiment [6], the system named is Rattus norvegicus. The experiment in a line: Antiinflammatory activity was assessed in therapeutic adjuvant induced polyarthritis(AIP) test after po administration. The class given is functional. The note with it: read-out: MED. Summed up:
as §2

Active and inactive are the calls of the source. No cut-off for these calls is given here.

For the molecule `Cc1cc(NC(=O)C2=C(O)c3ccccc3S(=O)(=O)N2C)no1` [ISOXICAM], the values for the minimal effective dose in experiment [1], in experiment [2] and in experiment [3] were 12.5 mg/kg, 1.56 mg/kg and 1.56 mg/kg, respectively.
For the molecule `CCCCC1C(=O)N(c2ccccc2)N(c2ccccc2)C1=O` [PHENYLBUTAZONE], the minimal effective dose in experiment [1] was found to be 37.5 mg/kg; in experiment [3] it was 1.56 mg/kg. Further, in experiment [3], the MED is 1.56 mg/kg.
Take `CC(=O)Cc1noc(C2=C(O)c3ccccc3S(=O)(=O)N2)n1`: in experiment [4], the MED entry is “inactive”.
Consider `Cc1cc(NC(=O)CNS(=O)(=O)c2ccccc2C(=O)O)no1`, for which, in experiment [4], the MED entry is “inactive”.
The same measure, in the same setting: as for `Cc1cc(NC(=O)CC(=O)c2ccccc2S(=O)(=O)N(C)C)no1`, the entry is “inactive”.
As to `COc1ccc2c(c1)c(CC(=O)O)c(C)n2C(=O)c1ccc(Cl)cc1` [INDOMETHACIN], the minimal effective dose is 0.37 mg/kg in experiment [1], 0.39 mg/kg in experiment [5] and 0.39 mg/kg in experiment [6].
With `CC(=O)Oc1ccccc1C(=O)O` [ASPIRIN], the minimal effective dose in experiment [1] was determined as 100 mg/kg.
As for `CC(=O)Cc1noc(C2=C(O)c3ccccc3S(=O)(=O)N2C)n1`, the MED result in experiment [4] was “inactive”.

Source of the values: ChEMBL document CHEMBL1121925, “Isoxicam and related 4-hydroxy-N-isoxazolyl-2H-1,2-benzothiazine-3-carboxamide 1,1-dioxides. Potent nonsteroidal antiinflammatory agents” (1982).
